Measurements published in ChEMBL document CHEMBL4028879, “Structure-Activity Relationship Studies of Pyrimido[5,4-b]indoles as Selective Toll-Like Receptor 4 Ligands” (J Med Chem, 2017).

Molecular target: T1, Toll-like receptor 4 (Mus musculus) (UniProt Q9QUK6)
T1 sequence (whole entry): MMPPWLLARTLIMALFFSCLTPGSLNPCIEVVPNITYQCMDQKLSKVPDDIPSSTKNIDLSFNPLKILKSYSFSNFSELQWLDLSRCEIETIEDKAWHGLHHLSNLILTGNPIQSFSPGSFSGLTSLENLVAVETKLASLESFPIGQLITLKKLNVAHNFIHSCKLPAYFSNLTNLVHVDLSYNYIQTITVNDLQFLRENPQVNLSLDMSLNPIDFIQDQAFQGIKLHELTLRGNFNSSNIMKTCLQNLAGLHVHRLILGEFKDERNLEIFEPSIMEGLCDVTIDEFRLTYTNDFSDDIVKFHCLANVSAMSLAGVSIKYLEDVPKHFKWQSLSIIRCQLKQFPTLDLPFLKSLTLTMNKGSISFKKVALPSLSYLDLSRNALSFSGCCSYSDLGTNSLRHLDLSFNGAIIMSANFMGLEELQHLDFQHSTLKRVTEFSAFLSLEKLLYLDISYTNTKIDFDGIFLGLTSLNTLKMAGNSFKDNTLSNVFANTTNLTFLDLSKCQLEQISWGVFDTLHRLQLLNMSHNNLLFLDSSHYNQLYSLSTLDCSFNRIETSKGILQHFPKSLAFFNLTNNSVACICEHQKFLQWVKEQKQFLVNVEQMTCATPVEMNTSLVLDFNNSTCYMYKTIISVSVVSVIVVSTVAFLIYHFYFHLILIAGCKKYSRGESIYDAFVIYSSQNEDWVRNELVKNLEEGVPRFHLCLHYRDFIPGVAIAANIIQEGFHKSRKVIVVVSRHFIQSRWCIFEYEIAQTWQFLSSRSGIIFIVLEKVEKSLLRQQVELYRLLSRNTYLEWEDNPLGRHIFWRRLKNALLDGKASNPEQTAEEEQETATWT
Experiment: Agonist activity at TLR4 in C57BL/6 mouse primary BMDC assessed as induction of IL-6 release at 5 uM after 18 hrs by ELISA relative to N-cyclohexyl-2-(5-methyl-4-oxo-3-phenyl-4,5-dihydro-3H-pyrimido[5,4-b]indol-2-ylthio)acetamide
Conditions: not given

Compound | Activity
O=C(CCCSc1nc2c([nH]c3ccccc32)c(=O)n1-c1ccccc1)NC1CCCCC1 | 0%
Cn1c2cc(Br)ccc2c2nc(SCC(=O)NC3CCCCC3)n(-c3ccccc3)c(=O)c21 | 73%
Cn1c2ccc(Br)cc2c2nc(SCC(=O)NC3CCCCC3)n(-c3ccccc3)c(=O)c21 | 120%
Cn1c2ccc(-c3cccc4ccccc34)cc2c2nc(SCC(=O)NC3CCCCC3)n(-c3ccccc3)c(=O)c21 | 80%
O=C(CSc1nc2c3c([nH]c2c(=O)n1-c1ccccc1)CCCC3)NC1CCCCC1 | 80%
Cn1ccc2nc(SCC(=O)NC3CCCCC3)n(-c3ccccc3)c(=O)c21 | 1%
Cn1c2ccc(N)cc2c2nc(SCC(=O)NC3CCCCC3)n(-c3ccccc3)c(=O)c21 | 0%
Cn1c2ccccc2c2nc(NCC(=O)NC3CCCCC3)n(-c3ccccc3)c(=O)c21 | 1%
O=C(CCSc1nc2c([nH]c3ccccc32)c(=O)n1-c1ccccc1)NC1CCCCC1 | 0%
Cc1[nH]c2c(=O)n(-c3ccccc3)c(SCC(=O)NC3CCCCC3)nc2c1C | 78%
O=C(CSc1nc2cc[nH]c2c(=O)n1-c1ccccc1)NC1CCCCC1 | 0%
Cn1c2ccccc2c2nc(S(=O)(=O)CC(=O)NC3CCCCC3)n(-c3ccccc3)c(=O)c21 | 0%
Cn1c2ccc(NC(=O)CCC(=O)O)cc2c2nc(SCC(=O)NC3CCCCC3)n(-c3ccccc3)c(=O)c21 | 0%

Molecular target: T1, Toll-like receptor 4 (Mus musculus)
Experiment: Agonist activity at mouse TLR4 expressed in HEK293 blue cells assessed as induction of NF-kappaB activation-mediated SEAP production by measuring AUC after 20 to 24 hrs by colorimetric assay relative to N-cyclohexyl-2-(5-methyl-4-oxo-3-phenyl-4,5-dihydro-3H-pyrimido[5,4-b]indol-2-ylthio)acetamide
Type: cell-based
Conditions: not given

Compound | Activity
O=C(CCCSc1nc2c([nH]c3ccccc32)c(=O)n1-c1ccccc1)NC1CCCCC1 | 2%
Cn1c2cc(Br)ccc2c2nc(SCC(=O)NC3CCCCC3)n(-c3ccccc3)c(=O)c21 | 34%
Cn1c2ccc(Br)cc2c2nc(SCC(=O)NC3CCCCC3)n(-c3ccccc3)c(=O)c21 | 103%
Cn1c2ccc(-c3cccc4ccccc34)cc2c2nc(SCC(=O)NC3CCCCC3)n(-c3ccccc3)c(=O)c21 | 38%
O=C(CSc1nc2c3c([nH]c2c(=O)n1-c1ccccc1)CCCC3)NC1CCCCC1 | 36%
Cn1ccc2nc(SCC(=O)NC3CCCCC3)n(-c3ccccc3)c(=O)c21 | 5%
Cn1c2ccc(N)cc2c2nc(SCC(=O)NC3CCCCC3)n(-c3ccccc3)c(=O)c21 | 3%
Cn1c2ccccc2c2nc(NCC(=O)NC3CCCCC3)n(-c3ccccc3)c(=O)c21 | 2%
O=C(CCSc1nc2c([nH]c3ccccc32)c(=O)n1-c1ccccc1)NC1CCCCC1 | 3%
Cc1[nH]c2c(=O)n(-c3ccccc3)c(SCC(=O)NC3CCCCC3)nc2c1C | 28%
O=C(CSc1nc2cc[nH]c2c(=O)n1-c1ccccc1)NC1CCCCC1 | 4%
Cn1c2ccccc2c2nc(S(=O)(=O)CC(=O)NC3CCCCC3)n(-c3ccccc3)c(=O)c21 | 2%
Cn1c2ccc(NC(=O)CCC(=O)O)cc2c2nc(SCC(=O)NC3CCCCC3)n(-c3ccccc3)c(=O)c21 | 3%

Molecular target: T2, Toll-like receptor 4 (Homo sapiens, UniProt O00206)
T2 sequence (O00206 whole entry): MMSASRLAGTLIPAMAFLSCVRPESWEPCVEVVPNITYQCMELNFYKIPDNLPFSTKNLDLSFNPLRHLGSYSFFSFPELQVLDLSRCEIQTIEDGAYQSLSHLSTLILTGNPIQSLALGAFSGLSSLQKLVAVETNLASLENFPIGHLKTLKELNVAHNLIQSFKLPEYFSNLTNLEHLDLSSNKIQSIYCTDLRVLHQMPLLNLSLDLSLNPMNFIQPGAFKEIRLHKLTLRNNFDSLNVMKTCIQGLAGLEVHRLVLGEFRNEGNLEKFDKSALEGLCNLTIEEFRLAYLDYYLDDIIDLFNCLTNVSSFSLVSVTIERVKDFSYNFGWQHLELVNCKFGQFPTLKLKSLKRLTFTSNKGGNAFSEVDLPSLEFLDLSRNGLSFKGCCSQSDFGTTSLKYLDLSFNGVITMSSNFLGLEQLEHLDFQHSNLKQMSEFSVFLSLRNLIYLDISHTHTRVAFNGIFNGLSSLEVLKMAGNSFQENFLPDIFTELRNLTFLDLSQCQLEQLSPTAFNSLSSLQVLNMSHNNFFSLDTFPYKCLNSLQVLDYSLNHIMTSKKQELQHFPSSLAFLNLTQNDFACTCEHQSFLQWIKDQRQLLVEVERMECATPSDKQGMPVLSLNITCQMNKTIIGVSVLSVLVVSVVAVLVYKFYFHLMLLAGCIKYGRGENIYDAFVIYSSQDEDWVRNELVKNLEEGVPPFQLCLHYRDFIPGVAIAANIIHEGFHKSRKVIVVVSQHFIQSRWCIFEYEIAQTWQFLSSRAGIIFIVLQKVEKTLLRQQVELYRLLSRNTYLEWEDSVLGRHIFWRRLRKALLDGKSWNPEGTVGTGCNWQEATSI
Experiment: Agonist activity at human TLR4 expressed in HEK293 blue cells assessed as induction of NF-kappaB activation-mediated SEAP production after 20 to 24 hrs by colorimetric assay
Type: cell-based
Conditions: not given
In short: (§1)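 HEK-Blue cells expressing human or mouse TLR4, 2.5 × 10⁴/well in DMEM with 10% FBS, pyruvate, glutamine and antibiotics. Graded doses from 20 mM DMSO stocks, final DMSO 0.05%. Supernatants harvested after 20–24 h; SEAP read by colorimetric substrate at 630 nm. EC50 taken as the concentration giving 50% of maximal activation. LPS 100 ng/mL served as positive control.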

Compound | EC50
O=C(CCCSc1nc2c([nH]c3ccccc32)c(=O)n1-c1ccccc1)NC1CCCCC1 | > 10 µM
Cn1c2cc(Br)ccc2c2nc(SCC(=O)NC3CCCCC3)n(-c3ccccc3)c(=O)c21 | > 10 µM
Cn1c2ccc(Br)cc2c2nc(SCC(=O)NC3CCCCC3)n(-c3ccccc3)c(=O)c21 | 3.58 µM
Cn1c2ccc(-c3cccc4ccccc34)cc2c2nc(SCC(=O)NC3CCCCC3)n(-c3ccccc3)c(=O)c21 | 2.12 µM
O=C(CSc1nc2c3c([nH]c2c(=O)n1-c1ccccc1)CCCC3)NC1CCCCC1 | > 10 µM
Cn1ccc2nc(SCC(=O)NC3CCCCC3)n(-c3ccccc3)c(=O)c21 | > 10 µM
Cn1c2ccc(N)cc2c2nc(SCC(=O)NC3CCCCC3)n(-c3ccccc3)c(=O)c21 | > 10 µM
Cn1c2ccccc2c2nc(NCC(=O)NC3CCCCC3)n(-c3ccccc3)c(=O)c21 | > 10 µM
O=C(CCSc1nc2c([nH]c3ccccc32)c(=O)n1-c1ccccc1)NC1CCCCC1 | > 10 µM
Cc1[nH]c2c(=O)n(-c3ccccc3)c(SCC(=O)NC3CCCCC3)nc2c1C | > 10 µM
O=C(CSc1nc2cc[nH]c2c(=O)n1-c1ccccc1)NC1CCCCC1 | > 10 µM
Cn1c2ccccc2c2nc(S(=O)(=O)CC(=O)NC3CCCCC3)n(-c3ccccc3)c(=O)c21 | > 10 µM
Cn1c2ccc(NC(=O)CCC(=O)O)cc2c2nc(SCC(=O)NC3CCCCC3)n(-c3ccccc3)c(=O)c21 | > 10 µM

Test system: not listed separately
Experiment: Cytotoxicity against C57BL/6 mouse primary BMDC assessed as cell viability at 5 uM after 18 hrs by MTT assay relative to control
Type: cell-based
Conditions: primary BMDC (bone marrow-derived dendritic cells), read-out: Activity

Compound | viability at 18 h, 5 µM
O=C(CCCSc1nc2c([nH]c3ccccc32)c(=O)n1-c1ccccc1)NC1CCCCC1 | 70%
Cn1c2cc(Br)ccc2c2nc(SCC(=O)NC3CCCCC3)n(-c3ccccc3)c(=O)c21 | 93%
Cn1c2ccc(Br)cc2c2nc(SCC(=O)NC3CCCCC3)n(-c3ccccc3)c(=O)c21 | 63%
Cn1c2ccc(-c3cccc4ccccc34)cc2c2nc(SCC(=O)NC3CCCCC3)n(-c3ccccc3)c(=O)c21 | 102%
O=C(CSc1nc2c3c([nH]c2c(=O)n1-c1ccccc1)CCCC3)NC1CCCCC1 | 91%
Cn1ccc2nc(SCC(=O)NC3CCCCC3)n(-c3ccccc3)c(=O)c21 | 117%
Cn1c2ccc(N)cc2c2nc(SCC(=O)NC3CCCCC3)n(-c3ccccc3)c(=O)c21 | 102%
Cn1c2ccccc2c2nc(NCC(=O)NC3CCCCC3)n(-c3ccccc3)c(=O)c21 | 113%
O=C(CCSc1nc2c([nH]c3ccccc32)c(=O)n1-c1ccccc1)NC1CCCCC1 | 58%
Cc1[nH]c2c(=O)n(-c3ccccc3)c(SCC(=O)NC3CCCCC3)nc2c1C | 70%
O=C(CSc1nc2cc[nH]c2c(=O)n1-c1ccccc1)NC1CCCCC1 | 99%
Cn1c2ccccc2c2nc(S(=O)(=O)CC(=O)NC3CCCCC3)n(-c3ccccc3)c(=O)c21 | 50%
Cn1c2ccc(NC(=O)CCC(=O)O)cc2c2nc(SCC(=O)NC3CCCCC3)n(-c3ccccc3)c(=O)c21 | 75%

Molecular target: T3, Toll-like receptor 4 (Mus musculus, UniProt Q9QUK6)
T3 sequence (Q9QUK6 whole entry): T1 sequence (whole entry)
Experiment: Agonist activity at mouse TLR4 expressed in HEK293 blue cells assessed as induction of NF-kappaB activation-mediated SEAP production after 20 to 24 hrs by colorimetric assay
Type: cell-based
Conditions: not given
In short: as §1

Compound | EC50
O=C(CCCSc1nc2c([nH]c3ccccc32)c(=O)n1-c1ccccc1)NC1CCCCC1 | > 10 µM
Cn1c2cc(Br)ccc2c2nc(SCC(=O)NC3CCCCC3)n(-c3ccccc3)c(=O)c21 | 4.89 µM
Cn1c2ccc(Br)cc2c2nc(SCC(=O)NC3CCCCC3)n(-c3ccccc3)c(=O)c21 | 2.45 µM
Cn1c2ccc(-c3cccc4ccccc34)cc2c2nc(SCC(=O)NC3CCCCC3)n(-c3ccccc3)c(=O)c21 | 2.58 µM
O=C(CSc1nc2c3c([nH]c2c(=O)n1-c1ccccc1)CCCC3)NC1CCCCC1 | 7.12 µM
Cn1ccc2nc(SCC(=O)NC3CCCCC3)n(-c3ccccc3)c(=O)c21 | > 10 µM
Cn1c2ccc(N)cc2c2nc(SCC(=O)NC3CCCCC3)n(-c3ccccc3)c(=O)c21 | > 10 µM
Cn1c2ccccc2c2nc(NCC(=O)NC3CCCCC3)n(-c3ccccc3)c(=O)c21 | > 10 µM
O=C(CCSc1nc2c([nH]c3ccccc32)c(=O)n1-c1ccccc1)NC1CCCCC1 | > 10 µM
Cc1[nH]c2c(=O)n(-c3ccccc3)c(SCC(=O)NC3CCCCC3)nc2c1C | > 10 µM
O=C(CSc1nc2cc[nH]c2c(=O)n1-c1ccccc1)NC1CCCCC1 | > 10 µM
Cn1c2ccccc2c2nc(S(=O)(=O)CC(=O)NC3CCCCC3)n(-c3ccccc3)c(=O)c21 | > 10 µM
Cn1c2ccc(NC(=O)CCC(=O)O)cc2c2nc(SCC(=O)NC3CCCCC3)n(-c3ccccc3)c(=O)c21 | > 10 µM

Molecular target: T2, Toll-like receptor 4
Experiment: Agonist activity at human TLR4 expressed in HEK293 blue cells assessed as induction of NF-kappaB activation-mediated SEAP production by measuring AUC after 20 to 24 hrs by colorimetric assay relative to N-cyclohexyl-2-(5-methyl-4-oxo-3-phenyl-4,5-dihydro-3H-pyrimido[5,4-b]indol-2-ylthio)acetamide
Type: cell-based
Conditions: not given

Compound | Activity
O=C(CCCSc1nc2c([nH]c3ccccc32)c(=O)n1-c1ccccc1)NC1CCCCC1 | 8%
Cn1c2cc(Br)ccc2c2nc(SCC(=O)NC3CCCCC3)n(-c3ccccc3)c(=O)c21 | 40%
Cn1c2ccc(Br)cc2c2nc(SCC(=O)NC3CCCCC3)n(-c3ccccc3)c(=O)c21 | 159%
Cn1c2ccc(-c3cccc4ccccc34)cc2c2nc(SCC(=O)NC3CCCCC3)n(-c3ccccc3)c(=O)c21 | 72%
O=C(CSc1nc2c3c([nH]c2c(=O)n1-c1ccccc1)CCCC3)NC1CCCCC1 | 27%
Cn1ccc2nc(SCC(=O)NC3CCCCC3)n(-c3ccccc3)c(=O)c21 | 17%
Cn1c2ccc(N)cc2c2nc(SCC(=O)NC3CCCCC3)n(-c3ccccc3)c(=O)c21 | 17%
Cn1c2ccccc2c2nc(NCC(=O)NC3CCCCC3)n(-c3ccccc3)c(=O)c21 | 10%
O=C(CCSc1nc2c([nH]c3ccccc32)c(=O)n1-c1ccccc1)NC1CCCCC1 | 7%
Cc1[nH]c2c(=O)n(-c3ccccc3)c(SCC(=O)NC3CCCCC3)nc2c1C | 18%
O=C(CSc1nc2cc[nH]c2c(=O)n1-c1ccccc1)NC1CCCCC1 | 7%
Cn1c2ccccc2c2nc(S(=O)(=O)CC(=O)NC3CCCCC3)n(-c3ccccc3)c(=O)c21 | 16%
Cn1c2ccc(NC(=O)CCC(=O)O)cc2c2nc(SCC(=O)NC3CCCCC3)n(-c3ccccc3)c(=O)c21 | 28%
